In the library only some 4.6% were active in any assay of this set; here they are far more common.
HDAC3 inh: HDAC3 deacetylase inhibitors, primary screen, biochemical, fluorescence, cell-free homogeneous; actives 0.15% (n = 320,000); recombinant HDAC3, fluorogenic peptide/trypsin coupled; inhibition, % at 8.3 µM; Histone deacetylase 3 (Homo sapiens), O15379; in the data active means inhibition above about 26%, passing the limit was not always enough; inconclusive means no clear call, values can overlap the other calls
PfM18AAP inh: PfM18AAP inhibitors, malaria aminopeptidase, primary screen, biochemical, QFRET, recombinant enzyme. AID 1822, 2009. M18 aspartyl aminopeptidase (Plasmodium falciparum 3D7). H-Glu-NHMec fluorogenic cleavage. inhibition, % at 7.35 µM. actives 1.2% (n = 290,000);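 active means inhibition above the campaign mean inhibition over all tested compounds plus 3 SD, cut at about 28% in these data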;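 further: 0% = plate median of test compound wells and 100% = 2 mM ZnCl2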
UCH37 DUB inh: inhibitors of human UCH37 deubiquitinase, primary screen, biochemical, Ub-AMC cleavage, fluorescence. purified proteasome/UCH37. AID 588478, 2011. actives 0.33% (n = 330,000). inhibition, % (test concentration not listed);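 active means mean inhibition over replicate wells above about 20%, limit read from the data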;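 further: 0% = compound-free wells with enzyme and 100% = wells lacking proteasome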
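System: Proteasome-associated human UCH37 deubiquitinase; Input: 0.15 nM proteasome in added enzyme buffer; Also added: Ub-AMC substrate from 1 µM stock; Incubation: 30 min compound-proteasome preincubation then 25 min substrate reaction, room temperature; Detection: fluorescence, ex 355 nm, em 460 nm; Read-out: % inhibition of Ub-AMC cleavage fluorescence; Benchmarks: no-proteasome and no-compound wells.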
FAS-TE inh: FAS thioesterase domain inhibitors, primary screen, biochemical, fluorescence intensity, uHTS. recombinant FAS-TE, OMFH fluorogenic substrate, fluorescence endpoint. Fatty acid synthase (Homo sapiens), P49327. AID 602261, 2012. inhibition, % at 15 µM. actives 0.67% (n = 360,000);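 active means compounds whose normalised, plate-corrected inhibition of enzyme fluorescence in the single-dose primary screen is 50% or more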;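 further: 0% = DMSO with enzyme and 100% = substrate without enzyme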
ALR H2O2 inh: inhibitors of human ALR sulfhydryl oxidase, primary screen, biochemical, H2O2 detection, HRP-luminol luminescence, single point; FAD-linked sulfhydryl oxidase ALR (Homo sapiens), P55789; purified ALR, DTT oxidation; inhibition, % (concentration not given with the values); actives 3.8% (n = 290,000);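 active means mean replicate inhibition above about 79%, with every replicate also reaching it, limit read from the data; inconclusive means only one of the two criteria met; inactive means mean below limit and not every replicate reaching it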
Rtt109 HAT inh: inhibitors of C. albicans Rtt109/Vps75 HAT, primary screen, biochemical, ThioGlo CoA-SH fluorescence, plate reader. purified Rtt109/Vps75, 4 h. actives 0.16% (n = 330,000). inhibition, % at 34.9 µM. AID 540336, 2011;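 active means inhibition of at least 50% in every replicate; inconclusive means best replicate reaches 50% inhibition but some replicates fall short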
FAS-TE inh conf: FAS thioesterase domain inhibitors, confirmation, biochemical, fluorescence intensity, single concentration; shares compounds with FAS-TE inh; recombinant FAS-TE, OMFH fluorogenic substrate; inhibition, % at 15 µM; actives 45% (n = 2,300); AID 624325, 2012;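 active means compounds inhibiting the enzyme by at least 50% at 15 µM in any one of the replicates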;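 further: 0% = enzyme with DMSO only and 100% = wells lacking enzyme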
Active calls of the source: *; ? = inconclusive; . = not tested or not shown.

SMILES	HDAC3 inh	PfM18AAP inh	UCH37 DUB inh	FAS-TE inh	ALR H2O2 inh	Rtt109 HAT inh	FAS-TE inh conf
CC(=O)c1cccc(S(=O)(=O)Nc2cccc(S(=O)(=O)NC3=NCCC3)c2)c1	-2.9	-9.6	-0.4	-7.7	-1.2	13.7	.
COCCn1c(SCc2ccccc2)nc2c1c(=O)[nH]c(=O)n2C	-3.9	1.5	5.3	-1.5	-1.7	5.2	.
COC(=O)c1cc(C(=O)OCC(=O)c2ccc3c(c2)NC(=O)CO3)cc([N+](=O)[O-])c1	.	.	0.7	57.4*	.	8.8	53.0*
O=C(CN(c1ccc(Cl)cc1)S(=O)(=O)c1ccccc1)N/N=C/c1ccco1	4.2	3.9	.	57.9*	9.3	1.1	40.7*
Cc1ccc(-c2cc(C(=O)NN=Cc3ccco3)n[nH]2)s1	.	.	4.6	.	.	.	.
COc1cc2c(cc1OC)C(=O)N1[C@H]3c4cc(C)ccc4OC[C@@H]3[C@H](c3ccccc3)[C@]1(C)C(=O)N2	8.4	.	2.5	64.5*	0.2	0.7	23.5
CC(C=NNC(=O)c1ccccc1F)c1ccccc1 (stereo unspecified)	.	.	1.3	.	.	.	.
COC(=O)c1cc(C(=O)OCC(=O)NC2CCCCCCC2)cc([N+](=O)[O-])c1	.	.	1.5	69.9*	.	19.7	37.1*
C[C@@]12C(=O)Nc3ccccc3C(=O)N1[C@H]1c3cc(Br)ccc3OC[C@@H]1[C@@H]2c1ccccc1	-9.1	.	2.3	92.3*	-3.5	1.8	47.1*
O=C(O)c1cc(NN=Nc2ccc(Br)cc2)cc([N+](=O)[O-])c1	6.7	-4.3	.	69.0*	-0.2	3.0	74.8*
COc1ccc(NC(=O)CN2CCN(c3nc(-c4ccc(F)cc4)cs3)CC2)c(OC)c1	-12.7	-5.0	2.8	54.5*	-28.4	-0.2	22.2
COC(=O)[C@@]1(Cc2ccc(OC)cc2)[C@H]2c3cc(C(=O)N4CCCC4)n(Cc4ccsc4Br)c3C[C@H]2CN1C(=O)c1ccccc1	.	.	.	51.0*	.	.	23.5
CCOC(=O)[C@H]1[C@H]2COc3ccc(Cl)cc3[C@@H]2N2C(=O)c3ccc(Cl)cc3NC(=O)[C@@]12C	6.5	.	-1.2	58.9*	.	2.0	43.3
CC(C)(C)c1ccc(C(=O)N2CCC2(C)C(=O)NS(=O)(=O)c2ccc(C#N)cc2)cc1 (stereo unspecified)	.	.	.	53.3*	.	.	65.2*
Cn1ncc(C#N)c1N=CN1CCCC1	.	.	4.6	.	.	.	.
Cc1ccccc1S(=O)(=O)N1C[C@H]2[C@H]3C(=O)N(C4CCCCC4)C(=O)[C@H]3CC(=O)[C@H]2[C@@H]1c1ccc(Cl)cc1	.	.	.	73.1*	.	.	22.6
Cc1ccc(CCNC(=O)CN2C(=O)COc3ccccc32)cc1	-2.3	0.9	1.3	-3.9	-1.7	-2.6	.
CCN(CC)S(=O)(=O)c1ccc(N2CCOCC2)c(NC(=O)c2ccc3ccccc3c2)c1	6.5	-0.8	-10.3	51.8*	-2.4	16.6	21.8
COc1ccc(CNc2ccc(Cl)cc2)cc1Cn1ccnc1	2.9	1.9	-0.1	-8.0	.	10.3	.
O=C(COc1ccc([N+](=O)[O-])cc1)Nc1ccc2c(c1)CCC2	1.8	.	1.1	57.9*	.	-1.8	62.6*
O=C1/C(=C/c2ccc(O)c([N+](=O)[O-])c2)SC(=S)N1Cc1ccccc1	0.6	5.2	.	86.0*	0.3	.	10.9
COC(=O)c1ccc(Nc2nnc(-c3ccc(C)c(S(=O)(=O)NCC4CCCO4)c3)c3ccccc23)cc1 (stereo unspecified)	-3.5	-0.2	.	66.9*	-7.5	8.3	21.0
Oc1ccc(C=NN2CCCCC2)cc1O	.	.	4.6	.	.	.	.
O=c1oc(-c2ccco2)nc2sc3c(c12)CCCC3	8.4	0.4	-25.0	65.8*	.	5.9	23.7
CC(=O)c1ccc(NC(=O)CCCC(=O)c2ccccc2)cc1	5.3	-1.7	2.4	-4.2	6.9	-0.1	.
SMILES	HDAC3 inh	PfM18AAP inh	UCH37 DUB inh	FAS-TE inh	ALR H2O2 inh	Rtt109 HAT inh	FAS-TE inh conf
O=C(NN=C1CCSC1)c1cccc([N+](=O)[O-])c1	.	.	1.1	.	.	.	.
O=C(CN1C(=O)S/C(=C\c2ccccc2)C1=O)Nc1cc([N+](=O)[O-])ccc1O	11.2	16.7	10.8	81.2*	48.7	17.7	81.6*
O=C(NNc1ccc([N+](=O)[O-])cc1[N+](=O)[O-])C1C2CCCCC21 (stereo unspecified)	-1.4	5.6	2.5	61.8*	26.7	1.3	22.7
COc1ccccc1-n1c(=O)c(C#N)c(-c2ccc([N+](=O)[O-])cc2)c2cc(C(=O)c3ccccc3O)cnc21	-8.6	2.7	1.4	88.6*	-13.8	-0.2	13.8
Cc1ccc(S(=O)(=O)N=C(c2ccccc2)N(C)S(=O)(=O)c2ccc(C)cc2)cc1	.	.	4.6	.	.	.	.
O=C(COC(=O)c1cc([N+](=O)[O-])ccc1Cl)NC1CCCC1	-1.3	2.0	2.2	80.2*	-2.6	4.5	87.0*
COc1ccc(C=NNC(=O)c2ccoc2C)cc1OC	.	.	5.1	.	.	.	.
CCOC(=O)N1CCC(NC(=O)c2ccc3c(c2)N(Cc2ccc(F)cc2)CCS3)CC1	-25.1	4.9	-49.7	12.5	36.3	4.8	.
COc1ccc(S(=O)(=O)N2CCOCC2)cc1C(=O)Nc1ccc(N2CCCCCC2)cc1	.	.	.	62.0*	.	3.2	23.3
O=C(NN=Cc1cc2c(cc1Br)OCO2)c1c[nH]c2ccccc12	.	.	3.1	.	.	.	.
Cc1ccc(-n2[nH]c(C)c(/C=N/Nc3ccc([N+](=O)[O-])cc3[N+](=O)[O-])c2=O)cc1	.	23.9	.	55.1*	.	-0.3	54.6*
CCOc1ccc(NC(=O)CN(c2ccc([N+](=O)[O-])cc2)S(=O)(=O)c2ccccc2)cc1	-3.0	-1.2	2.8	54.8*	-29.2	-9.5	37.3*
CN(Cc1c(C(=O)NN=Cc2cccc(F)c2)nnn1-c1nonc1N)C1CCCCC1	.	.	6.7	.	.	.	.
